Data reported in ChEMBL document CHEMBL1127590 (J Med Chem, 1994).

Legend:
[1] = biological target: T1, 3-oxo-5-alpha-steroid 4-dehydrogenase 1 (Homo sapiens, UniProt P18405); assay: In vitro inhibitory activity against human type 1 5-alpha reductase
T1 sequence (P18405 whole entry): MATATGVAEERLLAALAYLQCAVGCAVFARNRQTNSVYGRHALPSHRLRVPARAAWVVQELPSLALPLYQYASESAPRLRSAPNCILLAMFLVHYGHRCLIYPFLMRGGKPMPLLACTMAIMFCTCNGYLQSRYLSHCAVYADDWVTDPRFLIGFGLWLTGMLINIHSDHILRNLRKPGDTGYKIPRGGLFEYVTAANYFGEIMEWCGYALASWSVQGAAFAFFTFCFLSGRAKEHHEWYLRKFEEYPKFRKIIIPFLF
Procedure, shortened: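 Used microsomes from baculovirus-infected SF-9 cells expressing recombinant human type 1 5AR, at final enzyme 0.05–5 nM. Buffer at pH 7 and 37 °C contained an NADPH-regenerating system. Inhibitor was preincubated 10 min before adding 100 nM [3H]testosterone.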

Rattus norvegicus [2] = assay: In vivo inhibition of T stimulated prostate growth in rats was reported after oral administration at a dose 10 mg/kg/day
[3] = Half-life after intravenous administration of 5 mg/kg/day dose in male beagles; assay type: ADME, organism-based, Canis lupus familiaris; set-up: route intravenous; settings: beagle, dog, in vivo
Procedure, shortened: (§1)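 Male beagles received iv doses of 5 or 10 mg/kg from 5 mg/mL solutions in aqueous 40% (w/v) Molecusol, and some also received oral doses. Heparinized blood was sampled from 0 min to 24 h and assayed by HPLC (UV 304 nm, or thermospray MS). AUC∞ was calculated by the trapezoidal rule.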

[4] = In vitro inhibitory activity against human adrenal 3-beta hydroxy-delta 5-teroid isomerase
Procedure, shortened: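 Microsomes were prepared from human adrenal tissue by homogenization and differential centrifugation. Inhibitor in 50% DMSO was preincubated 10 min at 37 °C in 100 mM potassium phosphate pH 7.5 with 1 mM NAD+. The reaction was started with 100 nM [3H]DHEA and quenched in ethanol after 15 min. DHEA-to-androstenedione conversion was measured by radio-HPLC.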

Rattus norvegicus [5] = assay: In vivo inhibition of T stimulated prostate growth in rats was reported after oral administration at a dose 10 mg/kg/day; assay type: functional, Prostate gland
Procedure, shortened: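 Rats were castrated, and 7 days later dosed orally once daily for 7 days at 10 mg/kg/day in 1 part cremophor:2 parts saline:0.5% Tween 80 (8 rats/group). Testosterone (40 μg/kg sc in corn oil) was given 4 h after each dose. Ventral prostates were weighed on day 8. Weight reduction was expressed as a percent of the finasteride reduction versus T-treated vehicle controls.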

[6] = biological target: T2, 3-oxo-5-alpha-steroid 4-dehydrogenase 2 (Homo sapiens, UniProt P31213); assay: In vitro inhibitory activity against human type 2 5-alpha reductase
T2 sequence (P31213 whole entry): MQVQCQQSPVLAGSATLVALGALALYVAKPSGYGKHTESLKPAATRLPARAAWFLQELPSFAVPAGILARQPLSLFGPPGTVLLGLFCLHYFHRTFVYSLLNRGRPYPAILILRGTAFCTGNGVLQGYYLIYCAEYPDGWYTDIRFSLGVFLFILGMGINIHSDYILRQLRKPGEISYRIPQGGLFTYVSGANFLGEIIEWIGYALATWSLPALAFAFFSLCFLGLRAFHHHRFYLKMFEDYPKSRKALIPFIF

[7] = Bioavailability in dog (male Beagle) i.v. administration; assay type: ADME, organism-based, Canis lupus familiaris; settings: in vivo, po, in the assay text read “oral administration” for “[…]”; procedure, shortened: as §1
[8] = Half-life after intravenous administration of 10 mg/kg/day dose in male beagles; assay type: ADME, organism-based, Canis lupus familiaris; set-up: route intravenous; settings: beagle, dog, in vivo; procedure, shortened: as §1

| SMILES | Ki [1] | half-life [3] | Ki [4] | IC50 [6] | bioavailability [7] | half-life [8] | Reduction (Rattus norvegicus [2]) | Reduction (Rattus norvegicus [5]) |
| --- | --- | --- | --- | --- | --- | --- | --- | --- |
| CC(C)CC(=O)[C@H]1CCC2C3CN(C)C4=CC(=O)CC[C@]4(C)C3CC[C@@]21C (some centres undefined) | 3.1 nM | 2.2 h | 1.1 nM | – | – | – | 5% | – |
| C[C@]12CCC(=O)C=C1NCC1C2CC[C@@]2(C)C1CC[C@@H]2C(=O)NC12CC3CC(CC(C3)C1)C2 (some centres undefined) | 11 nM | – | 78 nM | – | – | 1.8 h | – | 38% |
| CN1CC2C(CC[C@@]3(C)C2CC[C@@H]3C(=O)NC(C)(C)C)[C@@]2(C)CCC(=O)C=C12 (some centres undefined) | 87 nM | – | 6.6 nM | – | 80% | 1.4 h | – | 54% |
| CN1CC2C(CC[C@@]3(C)C2CC[C@@H]3C(=O)NC(c2ccccc2)c2ccccc2)[C@@]2(C)CCC(=O)C=C12 (some centres undefined) | 6.4 nM | – | 11 nM | 0.2 nM | – | – | – | 13% |
| CC1=C2NCC3C(CC[C@@]4(C)C3CC[C@@H]4C(=O)NC34CC5CC(CC(C5)C3)C4)[C@@]2(C)CCC1=O (some centres undefined) | 1.1 nM | – | 9 nM | < 0.1 nM | – | – | – | 24% |
| CC1=C2NCC3C(CC[C@@]4(C)C3CC[C@@H]4C(=O)NC(C)(C)C)[C@@]2(C)CCC1=O (some centres undefined) | 12 nM | – | 9.2 nM | 1.4 nM | – | – | – | 0% |
| C[C@]12CCC(=O)C=C1NCC1C2CC[C@@]2(C)C1CC[C@@H]2C(=O)NC(c1ccc(Cl)cc1)c1ccc(Cl)cc1 (some centres undefined) | – | 12 h | 510 nM | – | – | – | 74% | – |
| CN1CC2C(CC[C@@]3(C)C2CC[C@@H]3C(=O)NC23CC4CC(CC(C4)C2)C3)[C@@]2(C)C=CC(=O)C=C12 (some centres undefined) | 280 nM | – | 62 nM | 0.3 nM | – | – | – | – |
| CCN(CC)C(=O)[C@H]1CCC2C3CCNC4=CC(=O)CC[C@]4(C)C3CC[C@@]21C (some centres undefined) | 1000 nM | – | 1500 nM | 3.8 nM | – | – | – | – |
| CCN(CC)C(=O)[C@H]1CCC2C3CNC4=C(CN(C)C)C(=O)CC[C@]4(C)C3CC[C@@]21C (some centres undefined) | 10000 nM | – | 1200 nM | 170 nM | – | – | – | – |

More lines, in order of falling Ki [4], values ahead:

| Ki [1] | half-life [3] | Ki [4] | IC50 [6] | bioavailability [7] | half-life [8] | SMILES | Reduction (Rattus norvegicus [2]) | Reduction (Rattus norvegicus [5]) |
| --- | --- | --- | --- | --- | --- | --- | --- | --- |
| – | – | 11000 nM | – | 69% | 4.2 h | CC(C)(C)NC(=O)[C@H]1CC[C@H]2[C@@H]3CC[C@H]4NC(=O)C=C[C@]4(C)[C@H]3CC[C@]12C [FINASTERIDE] | – | 100% |
| 2400 nM | – | 2200 nM | 1.8 nM | – | – | CC(C)(C)NC(=O)[C@H]1CCC2C3CNC4=CC(=O)C=C[C@]4(C)C3CC[C@@]21C (some centres undefined) | – | – |
| 8300 nM | – | 1500 nM | 42 nM | – | – | CCN(CC)C(=O)[C@H]1CCC2C3CN(C#N)C4=CC(=O)CC[C@]4(C)C3CC[C@@]21C (some centres undefined) | – | – |
| 74 nM | – | 1000 nM | < 0.1 nM | – | – | C[C@]12C=CC(=O)C=C1NCC1C2CC[C@@]2(C)C1CC[C@@H]2C(=O)NC12CC3CC(CC(C3)C1)C2 (some centres undefined) | – | 14% |
| 48 nM | – | 990 nM | < 0.1 nM | – | – | C[C@]12C=CC(=O)C=C1NCC1C2CC[C@@]2(C)C1CC[C@@H]2C(=O)NC(c1ccccc1)c1ccccc1 (some centres undefined) | – | 0% |
| – | 5.2 h | 320 nM | – | – | – | C[C@]12CCC(=O)C=C1NCC1C2CC[C@@]2(C)C1CC[C@@H]2C(=O)NC(c1ccc(F)cc1)c1ccc(F)cc1 (some centres undefined) | 90% | – |
| – | 4.8 h | 150 nM | < 0.1 nM | 79% | – | C[C@]12CCC(=O)C=C1NCC1C2CC[C@@]2(C)C1CC[C@@H]2C(=O)NC(c1ccccc1)c1ccccc1 (some centres undefined) | 95% | – |
| 5800 nM | – | 80 nM | 3.5 nM | – | – | CCN(CC)C(=O)[C@H]1CCC2C3CNC4=CC(=O)C=C[C@]4(C)C3CC[C@@]21C (some centres undefined) | – | – |
| 3.6 nM | – | 18 nM | < 0.1 nM | – | – | CC1=C2NCC3C(CC[C@@]4(C)C3CC[C@@H]4C(=O)NC(c3ccccc3)c3ccccc3)[C@@]2(C)CCC1=O (some centres undefined) | – | 38% |
| 40 nM | – | 18 nM | – | – | – | CCN(CC)C(=O)[C@H]1CCC2C3CNC4=C(C)C(=O)CC[C@]4(C)C3CC[C@@]21C (some centres undefined) | – | 0% |
| 6.2 nM | – | 18 nM | 0.4 nM | – | – | CC1=C2N(C)CC3C(CC[C@@]4(C)C3CC[C@@H]4C(=O)NC34CC5CC(CC(C5)C3)C4)[C@@]2(C)CCC1=O (some centres undefined) | – | – |
| 180 nM | – | 3.6 nM | 2.3 nM | – | – | CCN(CC)C(=O)[C@H]1CCC2C3CN(C)C4=CC(=O)CC[C@]4(C)C3CC[C@@]21C (some centres undefined) | – | 52% |
| 8.5 nM | – | 2.7 nM | < 0.1 nM | – | – | CN1CC2C(CC[C@@]3(C)C2CC[C@@H]3C(=O)NC23CC4CC(CC(C4)C2)C3)[C@@]2(C)CCC(=O)C=C12 (some centres undefined) | – | 12% |
